# Measured values: ChEMBL document CHEMBL3244220, “Diuretic activity of Mannich base derivatives of ethacrynic acid and certain ethacrynic acid analogues” (J Med Chem, 1978)
# Activity calls are given as the source filed them. No cut-off for these calls is given here.
# Tests used:
# Canis familiaris [1] = assay: Toxicity in mongrel dog assessed as change in blood pressure at 17 umol/kg, iv for 10 mins; assay type: organism-based, Canis lupus familiaris; settings: in vivo
# Canis familiaris [2] = assay: Diuretic activity in mongrel dog assessed as decrease in glomerular filtration rate during 2 hrs period at 17 umol/kg, iv for 10 mins; assay type: functional, organism-based; settings: Canis lupus familiaris, Urine
# How it was run: (§1)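 Single 17.0 μmol/kg iv dose in 10 mL 0.9% saline, given over 10 min; sodium salts formed with NaHCO3 where needed. GFR from plasma and urine inulin; Na by flame photometry. Changes per kg computed for each 10-min period after dosing minus the predrug period; mean Δ ± SEM, paired comparison, p < 0.05.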
# Canis familiaris [3] = assay: Inhibition of ethacrynic acid-induced diuresis in mongrel dog assessed as decrease in glomerular filtration rate during 2 hrs period at 17 umol/kg, iv for 10 mins; assay type: organism-based, Canis lupus familiaris; settings: in vivo
# How it was run: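 Dogs received 17.0 μmol/kg iv over 10 min, and renal parameters were followed for 2 h. Sodium ethacrynate, 3.3 μmol/kg iv in 10 mL saline over 10 min, was then given. Inulin GFR/kg and Na excretion/kg were taken per 10-min period as change from the predrug value; mean Δ ± SEM; paired comparison, p < 0.05.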
# Canis familiaris [4] = assay: Toxicity in mongrel dog assessed as increase in systolic pressure at 17 umol/kg, iv for 10 mins; assay type: organism-based, Canis lupus familiaris; settings: in vivo
# Canis familiaris [5] = assay: Toxicity in mongrel dog assessed as increase in diastolic pressure at 17 umol/kg, iv for 10 mins; assay type: organism-based, Canis lupus familiaris; settings: in vivo
# [6] = Solubility of the compound in 0.9% saline; assay type: physicochemical; settings: buffer
# [7] = Biotransformation in mongrel dog assessed as ethacrynic acid-glutathione in urine at 17 umol/kg, iv for 10 mins after 2 hrs; assay type: ADME, organism-based, Canis lupus familiaris; settings: in vivo
# How it was run: (§2)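 Dogs given 17.0 μmol/kg iv in 10 mL 0.9% saline, prepared 3–5 min before dosing and infused over 10 min. Urine collected for 2 h after dosing and freeze-dried in 1-h portions; control urine from nine 10-min predrug periods handled the same way. Residues taken up in H2O and run on cellulose TLC in n-BuOH–C6H6–MeOH–H2O (20:10:12.5:10); spots located by UV and ninhydrin.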
# [8] = Metabolic stability in dog urine assessed as ethacrynic acid release after 72 hrs at pH 7 +/- 0.5 by NMR/TLC analysis; assay type: ADME, tissue-based, Canis lupus familiaris; settings: pH 7, 72 h
# [9] = Biotransformation in mongrel dog assessed as ethacrynic acid-cysteine in urine at 17 umol/kg, iv for 10 mins after 2 hrs; assay type: ADME, organism-based, Canis lupus familiaris; settings: in vivo; how it was run: as §2
# Canis familiaris [10] = assay: Diuretic activity in mongrel dog assessed as decrease in rate of sodium excretion during 2 hrs period at 17 umol/kg, iv for 10 mins; assay type: functional, organism-based; settings: Canis lupus familiaris, Urine; how it was run: as §1
solubility [6],Drug metabolism [7],Stability [8],Drug metabolism [9],Structure (SMILES),Activity (Canis familiaris [1]),Activity (Canis familiaris [2]),Activity (Canis familiaris [3]),Activity (Canis familiaris [4]),Activity (Canis familiaris [5]),Activity (Canis familiaris [10])
,,,,C=C(CC)C(=O)c1ccc(OCC(=O)[O-])cc1.[Na+],Non-toxic,inactive,Non-toxic,,,
,,,,C=C(C)C(=O)c1ccc(OCC(=O)[O-])c(Cl)c1Cl.[Na+],,Active,,Toxic,Toxic,
soluble,metabolite_detected,Unstable,metabolite_detected,CCC(CN(C)C)C(=O)c1ccc(OCC(=O)O)c(Cl)c1Cl.Cl (stereo not given),Non-toxic,Active,,,,
,,,,C=C(CC)C(=O)c1ccc(OCC(=O)[O-])c(Cl)c1Cl.[Na+] [ETHACRYNATE SODIUM],Non-toxic,Active,,,,
soluble,,Stable,,CN(C)CC(C)(C)C(=O)c1ccc(OCC(=O)O)c(Cl)c1Cl.Cl,Non-toxic,inactive,Toxic,,,inactive
soluble,,Stable,,CCC(CN(C)C)C(=O)c1ccc(OCC(=O)O)cc1.Cl (stereo not given),Non-toxic,inactive,Non-toxic,,,
